Screens from PubChem.
BasE inh – BasE siderophore enzyme inhibitors, primary screen, biochemical, Acinetobacter baumannii ATCC 17978, fluorescence polarization | purified BasE, fluorescence polarization binding displacement | inhibition, % (no concentration beside the values) | 84,000 tested, 0.1% active | AID 485350, 2010; in the data active = inhibition above about 25%, passing the limit was not always enough;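 also: 0% = negative plate control signal and 100% = positive plate control signal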
LANA-nucl inh – inhibitors of KSHV LANA-nucleosome binding, primary screen, biochemical, fluorescence polarization, FITC-LANA1-23, chicken nucleosomes; FITC-LANA1-23 / chicken nucleosome fluorescence polarization; active compounds read low; AID 720717, 2013; 51,000 tested, 0.3% active; z-score (no concentration beside the values);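 active = both repeat wells score below -2 in polarization z-score versus plate sample wells, excluding overly bright wells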
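Assay system: purified chicken nucleosomes with FITC-labelled LANA N-terminal peptide (1-23) / Probe or stimulus: 50 nM FITC-LANA1-23 probe / Compound dosing: pin-transferred compound, 100 nL / Times: compound with peptide–nucleosome mix 10–45 min at room temperature / Technique: fluorescence polarization, 480 nm excitation, 535 nm parallel and perpendicular emission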
* = called active by the depositor; nt = no result given; ! = repeats disagree. Many of the other results were omitted from the sample, so hits are more common in it than they were.

SMILES	BasE inh	LANA-nucl inh
O=C(CN(C(=O)Cn1nnc(-c2cccs2)n1)C1CCCC1)NCc1ccccc1	0	0.16
Cc1ccc(NC(=O)CN2C(=O)C(C)(C)Oc3ccc(C(=O)N4CCCC4)cc32)cc1	-1	-0.037
O=C(CSC1=NNC(c2ccccn2)S1)Nc1cccc(Cl)c1 (stereo not given)	2	-2.1*
N=c1c2c(F)cccc2ncn1NC(=O)c1ccncc1	2	0.082
O=C(CCN1C(=O)/C(=C\C=C\c2ccco2)SC1=S)Nc1ccc(C(=O)O)c(O)c1	33*	-0.23
N#CC1=C2SCN(Cc3ccccc3)CN2C(=O)CC1c1cccs1 (stereo not given)	-1	-0.44
CCN1C=CC2=C(C#N)C(N)C(C#N)(C#N)C(c3cccs3)C2C1 (stereo not given)	16	-6.3*
CN(C)/C=C1\SC(=S)N(c2ccc(Br)cc2)C1=O	8	-8.9*
O=C(CCN1CCOCC1)NN=C1C2CC3CC(C2)CC1C3	1	nt
CN(CC1COc2ccccc2O1)C(=O)C1(c2ccccc2)CC1 (stereo not given)	3	nt
CC(C)(C#N)NNC(N)=S	2	nt
O=C1NC2(CCCCC2)Nc2ccccc21	0	0.32
N#CCCOc1ccccc1	3	nt
CC(Sc1nncn1-c1ccccc1)C(=O)N(C)c1ccccc1 (stereo not given)	2	nt
CN1c2ccccc2C(=O)C(=C2SCCCS2)S1(=O)=O	3	-1.5
Fc1ccc(-c2nc3n(n2)Cc2ccccc2-3)cc1	-2	1
O=C(c1csc(-c2ccccc2)n1)N(Cc1ccccn1)Cc1ccccn1	nt	-2*
CCCCSC1=C(C#N)C(=O)NC(c2ccc(OC)cc2)S1 (stereo not given)	4	-0.36
Nc1nnc(-c2cccs2)c(=O)n1N	31*	nt
CC(C)N(C(=O)NC(=O)Nc1ccc(C=C(C#N)C#N)cc1)S(C)(=O)=O	2	nt
O=C(Cc1coc2ccc3ccccc3c12)NCc1ccco1	-1	-0.32
CCCn1c(NC(=O)C2CCCC2)nc2ccccc21	1	nt
COc1ccc(CN(C)C(=O)c2cc(C)n(C(C)C)c2C)c(OC)c1	2	nt
Cc1cc(C(=O)NCC(C)c2ccccc2)n[nH]1 (stereo not given)	0	-2.2*
COC(=O)c1sc2nc3c(c(C(F)(F)F)c2c1N)CN(C(C)=O)CC3	31	-8.1*
SMILES	BasE inh	LANA-nucl inh
CCCCCCn1c(=O)[nH]c2nc3cc(N)c(C)cc3nc2c1=O	12	nt
COc1ccc(-c2cc(C(F)(F)F)nc(S(=O)(=O)CCCC(=O)Nc3ccc4c(c3)OCO4)n2)cc1OC	1	-1.2
CN1CC=C2C(C#N)=C(N)C(C#N)(C#N)C(CCc3ccccc3)C2C1 (stereo not given)	22	-2.9*
O=C(NCc1ccccc1)c1cccnc1Nc1ccccc1	0	-1.1
Cc1ccccc1NC(=O)NC(C)(C)CC(C)(C)C	1	-0.068
CC(C)CC1C2CN(Cc3ccccc3)CC=C2C(C#N)=C(N)C1(C#N)C#N (stereo not given)	15	-1.5
Oc1ccc(Br)c2cccnc12	57*	1
CC(C)c1nc2ccc(N)cc2s1	3	0.51
Cn1c(SCc2ccccc2Cl)nnc1-c1oc2nc(-c3ccccc3)cc(-c3ccco3)c2c1N	-7	-0.26
O=C(Nc1ccccc1)c1cccnc1	12	nt
CCN(Cc1cc2cc3c(cc2[nH]c1=O)OCCO3)c1ccc2c(c1)OCCO2	0	1.1
Cn1c(=O)c2c(ncn2CC(=O)N2CCSC2=NCCc2ccccc2)n(C)c1=O	0	nt
Cc1csc(C(C#N)C(=O)CSc2nnc(Nc3cccc(F)c3)s2)n1 (stereo not given)	0	nt
O=C(Oc1cccc2cccnc12)c1ccccc1	2	-0.04
O=C1c2cccc3c(N4CCOCC4)ccc(c23)C(=O)N1c1ccccc1	13	-3.1*
COC(CN(Cc1nc(N)nc(Nc2ccc(C)cc2)n1)Cc1nc(N)nc(Nc2ccc(C)cc2)n1)OC	0	nt
Clc1ccc2c(c1)NNc1nncn1-2	3	-0.2
CSC1=NSC2=NS(=O)(=O)CCN12	-2	nt
COc1ccccc1-n1cnc2cc(NCc3ccncc3)ccc21	32*	0.49
COc1ccc(N2CCN(C(=O)c3ccc(-n4cnnc4)cc3Cl)CC2)cc1	3	-2*
CN(C)c1ccc(CNC(=O)CC2(CC3=NS(=O)(=O)c4ccccc4N3)CCCC2)cc1	1	-0.021
N#C/C(=C/c1ccc(O)c(O)c1)C(=O)OC/C=C/c1ccccc1	0	1.3
Cc1cc(C)c(C#N)c(SCCOc2ccccc2F)n1	-4	nt
CN(C)c1ccc(C2=CC=CC(=C3C=CC(=[N+](C)C)C=C3)O2)cc1	8	nt
C/C=C/C(=O)N1CCCC(c2nc(-c3cccc(OC)c3)no2)C1 (stereo not given)	-2	-0.21
O=C(Oc1cccc2cccnc12)c1cc(C(F)(F)F)cc(C(F)(F)F)c1	42*	nt
O=C(Nc1cccnc1)/C(N=Nc1cccnc1)=C(\O)c1ccccc1	32*	nt
CN1CCN(C(=O)c2ccc3c(c2)S(=O)(=O)c2ccccc2C3=O)CC1	1	nt
